In ChEMBL document CHEMBL1133478, “Discovery of potent cyclic pseudopeptide human tachykinin NK-2 receptor antagonists” (J Med Chem, 2000):
Bridge positions count the residues as written; N and C are the ends. Square brackets hold non-standard residues; d marks the D form. Peptide text beside a SMILES is read from it. * marks the point of attachment. NH(β-GlcNAc) = CC(=O)N[C@@H]1[C@@H](O)[C@H](O)[C@@H](CO)O[C@H]1N*; Dap = NC[C@H](N)C(=O)O

Assays:
[1] = target: T1, Substance-K receptor (Homo sapiens, UniProt P21452); assay: Binding affinity towards Tachykinin receptor 2
T1 sequence (P21452 whole entry): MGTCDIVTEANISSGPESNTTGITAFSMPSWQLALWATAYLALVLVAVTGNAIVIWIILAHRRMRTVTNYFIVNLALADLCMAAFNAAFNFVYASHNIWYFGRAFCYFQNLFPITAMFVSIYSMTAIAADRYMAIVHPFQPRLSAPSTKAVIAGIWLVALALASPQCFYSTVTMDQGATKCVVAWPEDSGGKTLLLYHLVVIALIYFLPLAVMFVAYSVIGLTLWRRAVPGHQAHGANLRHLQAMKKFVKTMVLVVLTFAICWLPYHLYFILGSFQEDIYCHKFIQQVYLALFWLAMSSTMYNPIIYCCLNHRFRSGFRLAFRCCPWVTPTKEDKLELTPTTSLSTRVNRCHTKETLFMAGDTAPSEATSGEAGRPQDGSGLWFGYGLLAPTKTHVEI
Method in brief: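 Competition binding at human NK-2 receptor expressed in CHO cells, radioligand [125I]NKA. pKi computed with EBDA then LIGAND; mean of 2–6 experiments, each run in duplicate.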

[2] = tested on: Substance-K receptor (Oryctolagus cuniculus); assay: In Vitro evaluation for the functional activity towards Tachykinin receptor 2
[3] = target: Substance-P receptor (Cavia porcellus) (UniProt P30547)
[4] = target: T2, Neuromedin-K receptor (Cavia porcellus) (UniProt P30098)
T2 sequence (whole entry): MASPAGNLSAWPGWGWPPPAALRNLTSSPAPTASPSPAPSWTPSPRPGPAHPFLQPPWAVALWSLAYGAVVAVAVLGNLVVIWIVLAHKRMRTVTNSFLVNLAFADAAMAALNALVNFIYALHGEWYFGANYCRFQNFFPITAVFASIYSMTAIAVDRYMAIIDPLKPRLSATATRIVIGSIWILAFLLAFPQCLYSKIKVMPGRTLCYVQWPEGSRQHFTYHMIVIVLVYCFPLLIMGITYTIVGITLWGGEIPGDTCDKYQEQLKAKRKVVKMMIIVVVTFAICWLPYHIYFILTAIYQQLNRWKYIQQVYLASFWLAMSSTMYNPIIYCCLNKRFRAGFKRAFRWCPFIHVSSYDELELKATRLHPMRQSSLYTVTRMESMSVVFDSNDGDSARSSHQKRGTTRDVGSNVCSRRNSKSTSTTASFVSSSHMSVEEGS

[5] = target: T3, Substance-K receptor (Cavia porcellus) (UniProt Q64077)
T3 sequence (whole entry): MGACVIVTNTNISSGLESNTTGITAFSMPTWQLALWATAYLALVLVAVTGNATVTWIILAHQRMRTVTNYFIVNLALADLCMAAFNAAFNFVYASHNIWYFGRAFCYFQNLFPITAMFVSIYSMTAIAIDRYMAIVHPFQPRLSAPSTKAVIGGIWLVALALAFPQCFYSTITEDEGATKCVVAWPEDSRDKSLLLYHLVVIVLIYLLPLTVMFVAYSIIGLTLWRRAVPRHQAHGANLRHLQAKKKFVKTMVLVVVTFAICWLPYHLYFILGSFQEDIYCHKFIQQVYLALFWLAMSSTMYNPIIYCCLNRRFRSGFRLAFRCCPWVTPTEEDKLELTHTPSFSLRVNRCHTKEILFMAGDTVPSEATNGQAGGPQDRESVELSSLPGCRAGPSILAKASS

Substance-P receptor (Cavia porcellus), sequence (P30547 whole entry): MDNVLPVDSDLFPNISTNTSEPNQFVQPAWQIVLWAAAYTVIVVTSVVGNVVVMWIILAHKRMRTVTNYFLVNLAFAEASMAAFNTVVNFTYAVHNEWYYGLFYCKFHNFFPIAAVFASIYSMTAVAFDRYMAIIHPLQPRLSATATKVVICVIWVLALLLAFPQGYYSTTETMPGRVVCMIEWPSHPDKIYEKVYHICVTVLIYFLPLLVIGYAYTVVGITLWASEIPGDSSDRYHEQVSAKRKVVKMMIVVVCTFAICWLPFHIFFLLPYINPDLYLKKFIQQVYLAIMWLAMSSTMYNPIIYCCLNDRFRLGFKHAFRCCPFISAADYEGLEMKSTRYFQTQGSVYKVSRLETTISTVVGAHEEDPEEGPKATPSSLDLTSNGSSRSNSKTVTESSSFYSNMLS

SMILES | Ki [1] | pKb [2] | pKB [3] | pKB [4] | pKB [5]
O=C1CCC(=O)N[C@@H](Cc2c[nH]c3ccccc23)C(=O)N[C@@H](Cc2ccccc2)C(=O)NC[C@H](Cc2ccccc2)N1 | 1260 nM | 5.5 | – | – | –
COc1ccc(CC2CNC(=O)CCC(=O)N[C@@H](Cc3c[nH]c4ccccc34)C(=O)N[C@@H](Cc3ccccc3)C(=O)N2)cc1 (some centres not stated) | 10 nM | 7.1 | – | – | –
O=C1CCC(=O)N[C@H](Cc2ccccc2)CNC(=O)[C@H](Cc2ccccc2)NC(=O)C(Cc2c[nH]c3ccccc23)N1 (single isomer, unassigned) | 1260 nM | 5.4 | – | – | –
CSCC[C@@H]1NC(=O)[C@H](CC(C)C)NC(=O)[C@@H]2CNC(=O)C[C@H](NC1=O)C(=O)N[C@@H](Cc1c[nH]c3ccccc13)C(=O)N[C@@H](Cc1ccccc1)C(=O)N2 (cyclo(DWF[Dap]LM); lactam 1-4) | 0.631 nM | 8.1 | – | – | –
O=C1CCC(=O)N[C@@H](Cc2c[nH]c3ccccc23)C(=O)N[C@@H](Cc2ccccc2)C(=O)N[C@H](Cc2ccc(C(F)(F)F)cc2)CN1 | 20 nM | 7.1 | – | – | –
O=C1CC(Cc2ccccc2)C(=O)NCCNC(=O)[C@H](Cc2ccccc2)NC(=O)[C@H](Cc2c[nH]c3ccccc23)N1 (mixture of isomers) | 794 nM | 6.1 | – | – | –
O=C1CCC(=O)N[C@@H](Cc2c[nH]c3ccccc23)C(=O)N[C@@H](Cc2ccccc2)C(=O)N[C@H](Cc2ccc(F)c(F)c2)CN1 | 1.58 nM | 7.8 | – | – | –
O=C1CCC(=O)N[C@@H](Cc2c[nH]c3ccccc23)C(=O)N[C@@H](Cc2ccccc2)C(=O)N[C@H](Cc2ccc3ccccc3c2)CN1 | 7.94 nM | 7 | – | – | –
O=C1CCC(=O)N[C@@H](Cc2c[nH]c3ccccc23)C(=O)N[C@@H](Cc2ccccc2)C(=O)N[C@H](CCc2ccccc2)CN1 | 10 nM | 6.5 | – | – | –
O=C1CCC(=O)NC(Cc2c[nH]c3ccccc23)C(=O)N[C@@H](Cc2ccccc2)C(=O)N[C@H](Cc2ccccc2)CN1 (single isomer, unassigned) | 2 nM | – | 5.7 | 6.1 | 7.8
O=C1CCC(=O)N[C@@H](Cc2c[nH]c3ccccc23)C(=O)N[C@@H](Cc2ccccc2)C(=O)NCCN1 | 1260 nM | 6.3 | – | – | –

Next, values leading:

Ki [1] | pKb [2] | pKB [3] | pKB [4] | pKB [5] | SMILES
1260 nM | – | – | – | – | O=C1CCC(=O)N[C@@H](Cc2c[nH]c3ccccc23)C(=O)N[C@@H](Cc2ccccc2)C(=O)NC(Cc2ccccc2)CN1 (some centres not stated)
2.51 nM | – | – | – | – | CC(=O)N[C@@H]1[C@@H](O)[C@H](O)[C@@H](CO)O[C@H]1NC(=O)C[C@@H]1NC(=O)[C@H](CC(C)C)NC(=O)[C@@H]2CNC(=O)C[C@H](NC1=O)C(=O)N[C@@H](Cc1c[nH]c3ccccc13)C(=O)N[C@@H](Cc1ccccc1)C(=O)N2 (cyclo(D(NH(β-GlcNAc))DWF[Dap]L); lactam 2-5)
631 nM | 5.7 | – | – | – | O=C1CC(Cc2ccccc2)C(=O)N[C@@H](Cc2c[nH]c3ccccc23)C(=O)N[C@@H](Cc2ccccc2)C(=O)NCCN1 (mixture of isomers)
316 nM | 6.5 | – | – | – | O=C1CCC(=O)N[C@@H](Cc2c[nH]c3ccccc23)C(=O)N[C@@H](Cc2ccccc2)C(=O)N[C@H](CC2CCCCC2)CN1
0.1 nM | 8.1 | – | – | – | O=C1CCC(=O)N[C@@H](Cc2c[nH]c3ccccc23)C(=O)N[C@@H](Cc2ccccc2)C(=O)N[C@H](Cc2ccc(Cl)c(Cl)c2)CN1
